Bioassay records as filed in PubChem.
GPR7 antagonist = blocks human GPR7 receptor signaling | GPR7-expressing cells, fluorescence antagonist assay | inhibition, % at 4.4 µM | AID 1861 | hit rate 1.1% among 290,000; in the data active = inhibition above about 16%, passing the limit was not always enough;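 note: cells stimulated with the agonist NPW; 0% = agonist with vehicle and 100% = vehicle without agonist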
Target sequence (P48145 whole entry, looked up): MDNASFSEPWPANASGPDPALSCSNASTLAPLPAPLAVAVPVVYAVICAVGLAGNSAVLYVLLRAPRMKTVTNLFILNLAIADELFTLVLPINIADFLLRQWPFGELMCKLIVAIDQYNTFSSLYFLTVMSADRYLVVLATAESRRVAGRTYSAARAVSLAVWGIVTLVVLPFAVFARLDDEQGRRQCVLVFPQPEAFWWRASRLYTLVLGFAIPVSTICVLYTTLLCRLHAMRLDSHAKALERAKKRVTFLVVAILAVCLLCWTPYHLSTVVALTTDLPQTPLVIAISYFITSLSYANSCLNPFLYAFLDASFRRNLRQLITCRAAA
TAAR1 ag = human TAAR1 agonism; Q96RJ0; CHO RD-HGA16 TAAR1, Fluo-8 calcium fluorescence; vehicle wells 0%, saturating PEA agonist 100%; activation, % at 3 µM; hit rate 0.99% among 360,000;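 active = activation above the mean activation of all test compounds in the run plus 3 SD, cut at about 38% in these data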
Target sequence (Q96RJ0 whole entry, looked up): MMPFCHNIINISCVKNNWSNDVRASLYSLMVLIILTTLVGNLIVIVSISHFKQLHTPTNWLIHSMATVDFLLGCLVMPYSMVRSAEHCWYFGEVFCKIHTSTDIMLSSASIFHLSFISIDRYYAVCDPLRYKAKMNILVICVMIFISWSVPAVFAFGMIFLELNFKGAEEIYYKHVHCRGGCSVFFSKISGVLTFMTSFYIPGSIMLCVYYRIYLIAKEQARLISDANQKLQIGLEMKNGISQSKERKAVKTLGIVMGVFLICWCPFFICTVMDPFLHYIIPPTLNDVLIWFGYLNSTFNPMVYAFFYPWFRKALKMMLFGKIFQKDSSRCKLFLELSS
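System: CHO-derived RD-HGA16 cells with stable Gα16 and human TAAR1 / Times: 17-24 h plating, Fluo-8 75 min 37 °C, 30 min RT / Technique: calcium-sensitive Fluo-8 signal, excitation 470-495, emission 515-575 nm / Measure: % activation relative to PEA EC100 response / Benchmarks: DMSO and PEA EC100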
CHO parental Ca = signal in parental CHO cells, OX1R antagonist counter-screen; parental CHO-K1, ATP-induced calcium, Fluo-8 fluorescence; inhibition, % at 5.6 µM; hit rate 0.63% among 330,000; AID 463079;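 active = inhibition above that plate's mean sample inhibition plus 3 SD, cut at about 26% in these data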;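 note: 0% = ATP-challenged DMSO wells and 100% = DMSO wells without ATP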
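Test system: parental CHO cells; detection: calcium-sensitive Fluo-8 fluorescence; evaluation: percent inhibition of calcium signal; also added: ATP as calcium-mobilizing challenge; repeats: one well per compound; control set: ATP-challenged DMSO wells low, unchallenged DMSO wells high; compound: single nominal dose of 5.6 µM per compound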
OX1R antag-1 = OX1R (human) antagonism; O43613; OX1R-expressing cells, FRET antagonist read-out; inhibition, % at 6.6 µM; hit rate 1.8% among 330,000; AID 485270; in the data active = inhibition mostly above about 38%, no sharp cut-off; inactive = mostly below about 40%;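 note: 0% = agonist challenge alone and 100% = reference antagonist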
OX1R antag-2 = blocks the human orexin 1 receptor; CHO/OX1R cells, Fluo-8 calcium fluorescence, orexin A; inhibition, % at 5 µM; hit rate 0.43% among 330,000; AID 434989;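 active = inhibition above its plate's threshold, mean inhibition of all tested compounds on the plate plus 3 SD, cut at about 37% in these data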;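 note: 0% = orexin A challenge wells and 100% = SB-334867-A antagonist wells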
TAAR1 antag = antagonists of human TAAR1; hit rate 1.5% among 360,000; CHO RD-HGA16 TAAR1, Fluo-8 calcium fluorescence, antagonist; inhibition, % at 3 µM; Q96RJ0;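 active = inhibition above a per-plate cutoff, the mean inhibition of test compounds on that plate plus 3 SD, cut at about 49% in these data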;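 note: 0% = DMSO plus EC80 beta-PEA response and 100% = DMSO alone without agonist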
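Test system: CHO RD-HGA16 cells bearing hTAAR1 | Reagent: β-PEA, EC80 | Compound dosing: 3 µM, single point | Schedule: Dye loading 75 min at 37 °C, then 30 min room temperature | Signal: Calcium fluorescence with Fluo-8 | Evaluation: Percent inhibition of PEA-evoked calcium signal, max/basal emission ratio | Control set: DMSO-only wells and EC80 β-PEA-stimulated wells | Repeats: Singlicate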
* hit, by the source's call. The list is not random: actives were taken first. Their share in the collection is about 4.6%.

`Cc1ccc([C@@H]2[C@@H]3C(=O)N(C)C(=O)[C@@H]3[C@@H]3C(=O)Nc4ccccc4C(=O)N23)cc1` gave GPR7 antagonist -2.2, TAAR1 ag 14.2, CHO parental Ca -4.1, OX1R antag-1 28.5, OX1R antag-2 -14.0 and TAAR1 antag -3.5.
`O=c1[nH]nc(-c2ccc(NCCO)c([N+](=O)[O-])c2)c2ccccc12` gave GPR7 antagonist -0.9, TAAR1 ag 0.4, CHO parental Ca 10.4, OX1R antag-1 41.0*, OX1R antag-2 -6.7 and TAAR1 antag -1.2.
For COc1ccc(NC(=O)c2ccccc2F)cc1Cl the results were GPR7 antagonist 7.2, TAAR1 ag -0.6, CHO parental Ca -2.2, OX1R antag-1 35.6, OX1R antag-2 -13.1 and TAAR1 antag 2.1.
Screening O=C(COC(=O)c1cc(=O)[nH]c2ccccc12)c1ccc(Br)cc1 returned GPR7 antagonist -10.5, TAAR1 ag -2.8, CHO parental Ca -14.8, OX1R antag-1 -1.4, OX1R antag-2 -14.8 and TAAR1 antag -29.4.
Screening COC(=O)Cn1c(O)c(N=NC(=O)CNC(=O)c2ccncc2)c2ccccc21 returned GPR7 antagonist -0.7, TAAR1 ag 1.8, CHO parental Ca -10.6, OX1R antag-1 70.2*, OX1R antag-2 -11.5 and TAAR1 antag -22.5.
Screening CCOC(=O)c1cc(-c2cccc([N+](=O)[O-])c2)on1 returned GPR7 antagonist -16.6, TAAR1 ag -1.2, CHO parental Ca 18.9, OX1R antag-1 26.5, OX1R antag-2 10.7 and TAAR1 antag -12.1.
Cc1c(NS(=O)(=O)c2cccc3nsnc23)c(=O)n(-c2ccccc2)n1C was read as GPR7 antagonist -10.3, TAAR1 ag 0.0, CHO parental Ca -11.5, OX1R antag-1 76.7*, OX1R antag-2 -12.1 and TAAR1 antag 10.9.
For Cc1ccc(OCCCCN2CCCCC2)cc1 the results were GPR7 antagonist -9.1, TAAR1 ag 0.8 and TAAR1 antag -6.3.
COC(=O)CNC(=O)/C=C/c1cc(Br)ccc1OC was read as GPR7 antagonist -1.7, TAAR1 ag 1.5, CHO parental Ca -5.1, OX1R antag-1 21.9, OX1R antag-2 -13.7 and TAAR1 antag -19.1.
Screening FC(F)(F)c1nc(N2CCCC2)ncc1-c1nnnn1-c1ccccc1 returned GPR7 antagonist 6.8, TAAR1 ag 8.4, CHO parental Ca 39.6*, OX1R antag-1 25.2, OX1R antag-2 23.0 and TAAR1 antag 16.6.
Cc1cc(C)cc(OCC(=O)N2N=C(C(F)(F)F)CC2(O)C(C)(C)C)c1 (configuration not stated) was read as GPR7 antagonist -11.5, TAAR1 ag 12.0, CHO parental Ca 39.7*, OX1R antag-1 8.3, OX1R antag-2 8.2 and TAAR1 antag 19.3.
`O=C(CN1CCN(c2cccc(Cl)c2)CC1)NCc1ccccc1` gave GPR7 antagonist -3.3, TAAR1 ag -0.4, CHO parental Ca -17.4, OX1R antag-1 4.6, OX1R antag-2 -29.1 and TAAR1 antag -14.3.
`C=CCn1c(C(C)n2c(-c3cnccn3)nc3ccccc32)nc2ccccc21` (configuration not stated) gave TAAR1 ag 2.6 and TAAR1 antag -1.6.
For CC(=O)Nc1ccc(CN(C)c2c(C)nc3ccc(C(=O)NC4CCN(Cc5ccccc5)CC4)cn23)cc1 the results were TAAR1 ag -0.2 and TAAR1 antag -26.1.
For Cc1ccc2nc(N(CCCN(C)C)C(=O)c3ccc4c(c3)CCCC4)sc2c1 the results were GPR7 antagonist 8.9, TAAR1 ag 38.0*, CHO parental Ca 0.5, OX1R antag-1 -1.2, OX1R antag-2 -4.2 and TAAR1 antag 20.2.
Screening CCOC(=O)c1c(NC(=O)CSc2nc3ccccc3s2)sc(C(C)=O)c1C returned GPR7 antagonist -3.8, TAAR1 ag 3.9, CHO parental Ca 36.2*, OX1R antag-1 33.5, OX1R antag-2 -10.9 and TAAR1 antag -9.9.
Screening CCc1nc2c(OCc3ccc(Cl)cc3)cccn2c1N(C=O)Cc1ccc(OC)cc1 returned TAAR1 ag -0.8 and TAAR1 antag -1.8.
O=c1[nH]c(=O)c2cc([N+](=O)[O-])cc([N+](=O)[O-])c2[nH]1 was read as GPR7 antagonist -4.2, TAAR1 ag 5.2, CHO parental Ca -7.1, OX1R antag-1 51.7*, OX1R antag-2 -13.6 and TAAR1 antag -13.8.
For COC(=O)[C@]12CCCCC=C1N(Cc1ccc(Cl)cc1Cl)C(=O)[C@H](CC(=O)NCc1cccc(C(F)(F)F)c1)C2 the results were TAAR1 ag -0.6 and TAAR1 antag -12.6.
Screening COc1ccc(NC(=O)C2Cc3c(-c4ccco4)ccnc3O2)cc1OC (configuration not stated) returned TAAR1 ag 9.3 and TAAR1 antag 0.1.
`CSc1ccccc1NC(=O)c1cc(-c2cccnc2)nc2ccc(Br)cc12` gave GPR7 antagonist -12.0, TAAR1 ag 4.1, CHO parental Ca -19.0, OX1R antag-1 11.3, OX1R antag-2 -8.3 and TAAR1 antag 50.0*.
NS(=O)(=O)c1ccc(N/N=C/c2ccccn2)c([N+](=O)[O-])c1 was read as GPR7 antagonist -10.6, TAAR1 ag -0.4, CHO parental Ca -3.3, OX1R antag-1 45.6*, OX1R antag-2 -11.9 and TAAR1 antag 9.8.
`O=C(CNC(=O)c1ccccc1)N/N=C/C=C/c1ccccc1` gave GPR7 antagonist -19.9, TAAR1 ag 42.0*, CHO parental Ca -0.5, OX1R antag-1 5.1, OX1R antag-2 -15.2 and TAAR1 antag 20.8.
Screening O=C(Cc1ccccc1)Nc1cccc(-c2nnc(-c3ccco3)o2)c1 returned GPR7 antagonist 6.7, TAAR1 ag 21.8, CHO parental Ca -24.4, OX1R antag-1 15.0, OX1R antag-2 -19.8 and TAAR1 antag 35.4.
CCOC(=O)c1cnc(SCc2nc(N)nc(Nc3ccc(F)cc3)n2)nc1N was read as GPR7 antagonist -6.2, TAAR1 ag 11.3, CHO parental Ca -17.3, OX1R antag-1 60.6*, OX1R antag-2 15.9 and TAAR1 antag 12.5.
Screening CCOc1ccc(S(=O)(=O)N2CCc3ccccc3C2)cc1 returned GPR7 antagonist 19.8*, TAAR1 ag 0.5, CHO parental Ca 17.9, OX1R antag-1 10.8, OX1R antag-2 -5.9 and TAAR1 antag 20.4.
For CC(C)c1nnc(NC(=O)C2c3ccccc3Oc3ccccc32)s1 the results were GPR7 antagonist 3.7, TAAR1 ag 42.4*, CHO parental Ca -8.8, OX1R antag-1 1.7, OX1R antag-2 -12.0 and TAAR1 antag -2.0.
`O=c1c2ccccc2nc2c3ccccc3c(NCCO)nn12` gave GPR7 antagonist -12.5, TAAR1 ag 2.1, CHO parental Ca -9.3, OX1R antag-1 49.5*, OX1R antag-2 -19.3 and TAAR1 antag 24.1.
For Clc1ccc(CN2CCC(c3nc4ccc(Cl)cc4[nH]3)CC2)cc1 the results were GPR7 antagonist 4.7, TAAR1 ag 29.3, CHO parental Ca -22.6, OX1R antag-1 20.3, OX1R antag-2 -26.1 and TAAR1 antag -0.1.
